Experimental data pooled from the literature.
Lines come from different studies, so protocols differ.
Target: Tyrosine-protein kinase Mer (MERTK, Homo sapiens, UniProt Q12866)
Sequence (Q12866 21-999, as in one of the studies): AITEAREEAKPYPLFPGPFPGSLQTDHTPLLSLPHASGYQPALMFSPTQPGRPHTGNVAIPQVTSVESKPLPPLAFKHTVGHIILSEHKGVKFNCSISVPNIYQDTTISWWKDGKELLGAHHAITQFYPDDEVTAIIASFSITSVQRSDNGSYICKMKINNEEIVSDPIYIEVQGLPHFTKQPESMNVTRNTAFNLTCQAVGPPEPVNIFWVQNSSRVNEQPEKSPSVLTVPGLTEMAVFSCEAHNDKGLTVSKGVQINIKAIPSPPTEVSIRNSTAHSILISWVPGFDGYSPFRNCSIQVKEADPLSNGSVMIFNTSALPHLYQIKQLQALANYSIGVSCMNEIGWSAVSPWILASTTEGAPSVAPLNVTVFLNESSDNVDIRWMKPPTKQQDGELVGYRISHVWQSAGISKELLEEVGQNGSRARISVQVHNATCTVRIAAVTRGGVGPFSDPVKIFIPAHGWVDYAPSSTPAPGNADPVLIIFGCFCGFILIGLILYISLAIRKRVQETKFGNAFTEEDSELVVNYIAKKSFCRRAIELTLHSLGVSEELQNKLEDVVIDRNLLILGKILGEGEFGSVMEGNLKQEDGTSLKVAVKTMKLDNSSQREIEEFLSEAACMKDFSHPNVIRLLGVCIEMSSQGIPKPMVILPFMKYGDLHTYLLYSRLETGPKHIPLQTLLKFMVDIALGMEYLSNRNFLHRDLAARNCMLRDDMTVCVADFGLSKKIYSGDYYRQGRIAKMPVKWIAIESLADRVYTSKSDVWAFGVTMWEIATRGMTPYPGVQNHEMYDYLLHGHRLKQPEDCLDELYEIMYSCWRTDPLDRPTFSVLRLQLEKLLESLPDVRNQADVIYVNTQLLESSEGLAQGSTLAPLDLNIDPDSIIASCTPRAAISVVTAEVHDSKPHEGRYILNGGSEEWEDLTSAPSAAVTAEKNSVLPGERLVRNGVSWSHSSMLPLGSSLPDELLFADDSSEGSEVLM

CS(=O)(=O)c1cc(C2(NC(=O)c3cncc4c3cnn4-c3ccc(F)cc3)CC2)ccn1 gave a remaining binding of 100% (cell-free assay, competition with immobilised ligand; 1 µM).
For CCN1CCN(Cc2ccc(C(=O)Nc3ccc(C)c(Oc4ccc5c(c4)CC(=O)N5)c3)cc2C(F)(F)F)CC1, the remaining binding was 100% (binding, competition with immobilised ligand; 1 µM).
With C[C@@H](c1ccc(-n2cnc3c(N)ncnc32)cc1)N1CCc2nn(C)c(Cc3ccccc3)c2C1=O the remaining binding was 100% (binding, competition with immobilised ligand; 0.1 µM).
CN(C)c1nccc(-c2cnc3ncccn23)n1 has a remaining binding of 82% (binding; 1 µM).
The remaining binding of O=C(c1ccc(Nc2nccc(-c3cc4ccccc4s3)n2)cc1)N1CCC(N2CCCC2)CC1 is reported as 42% (binding, competition with immobilised ligand; 1 µM).
For COc1cc(-c2cn(C3CCc4c(F)cccc4N(CC(F)(F)F)C3=O)nn2)ccc1-n1cnc(C)c1 (stereo not drawn), the remaining binding was 100% (cell-free assay, competition with immobilised ligand; 1 µM).
With FC(F)(F)Oc1cccc(-c2cnc3ccc(-c4ccncc4)nn23)c1 the remaining binding was 100% (cell-free assay, competition with immobilised ligand; 5 µM).
For CS(=O)(=O)N1CCCC(NC(=O)[C@H](CCC2CCCCC2)NC(=O)c2ccc(CNc3ncnc4c3nnn4-c3ccccc3)cc2)C1 (stereo partly drawn), the remaining binding was 91% (cell-free assay, competition with immobilised ligand; 0.1 µM).
With O=C(c1ccc(Nc2ncc(Cl)c(-c3ccc(Cl)s3)n2)cc1)N1CCC(N2CCCC2)CC1 the remaining binding was 4.3% (binding, competition with immobilised ligand; 1 µM).
With N[C@H]1CCN(c2nccc(-c3cnn4ncccc34)n2)C1 the remaining binding was 100% (binding; 1 µM).
FC(F)(F)c1ccc2c(c1)nc(-c1cccnc1)n2C1CC1 has a remaining binding of 79% (cell-free assay, competition with immobilised ligand; 1 µM).
For O=C(NCCCN1CCOCC1)c1ccc(Nc2nccc(-c3cc4ccccc4s3)n2)cc1, the remaining binding was 45% (binding, competition with immobilised ligand; 1 µM).
C=CC(=O)N1CCC(C(=O)NCC(=O)N2CCN(c3nc(-c4cnc(N)nc4C(F)F)nc(N4CCOCC4)n3)CC2)CC1 has a remaining binding of 94% (binding, competition with immobilised ligand; 1 µM).
With CN(c1nccc(-c2cnn3ncccc23)n1)C1CC1 the remaining binding was 100% (binding; 1 µM).
O=C(N[C@H]1CCCCC/C=C\C2C[C@@]2(C(=O)O)NC(=O)[C@@H]2C[C@@H](Oc3ccncc3)CN2C1=O)OC1CCCC1 (stereo partly drawn) gave a remaining binding of 64% (binding, competition with immobilised ligand; 1 µM).
For F[C@@H]1CCN(c2nccc(-c3cnn4ncccc34)n2)C1, the remaining binding was 100% (binding; 1 µM).
COc1cnc(Nc2cccc(S(N)(=O)=O)c2)nc1N1CCN(c2ccccc2)CC1 has a remaining binding of 65% (binding, competition with immobilised ligand; 1 µM).
C[C@@H]1CCN(c2nccc(-c3cnn4ncccc34)n2)C1 has a remaining binding of 100% (binding; 1 µM).
For O=C(NCC1CCOCC1)c1n[nH]cc1NC(=O)c1c(F)cccc1F, the remaining binding was 98% (binding, competition with immobilised ligand; 1 µM).
For CC(=O)N1CCC(c2ccc(C(=O)NC(=N)N)cc2C(F)(F)F)CC1, the remaining binding was 81% (cell-free assay, competition with immobilised ligand; 1 µM).
The remaining binding of c1cnn2ncc(-c3ccnc(N4CCC45COC5)n3)c2c1 is reported as 87% (binding; 1 µM).
